EP2 modulator = modulates human prostaglandin E2 receptor EP2 signaling | P43116 | EP2-expressing cells, cAMP HTRF FRET, PGE2 co-stimulation | induction, % at 25 µM | 0.83% of 260,000 active;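 active = compounds whose cAMP rise, as percent of the full-agonist control response, exceeds 60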;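 note: rat C6 glioma line stably carrying human EP2 under a CMV promoter; the protocol text gives 20 µM as final concentration; 100% = response of wells given 1 µM PGE2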
EP2 antag = inhibitors of human EP2 prostaglandin E2 receptor; P43116; C6 glioma cells expressing human EP2, cAMP TR-FRET; cells stimulated with saturating PGE2; inhibition, % at 25 µM; 0.52% of 260,000 active; AID 1422;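 active = percent inhibition above 40 after rounding to a whole number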;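 note: rat C6 glioma host cells with rolipram phosphodiesterase inhibitor present; the protocol text gives 20 µM as final concentration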
FXIIa inh 1536 = inhibitors of human coagulation factor XIIa; inhibition, % at 5 µM; 0.3% of 220,000 active; P00748; purified FXIIa, Boc-QGR-AMC fluorogenic substrate, 2 h; in the data active = inhibition above about 40%;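 note: 0% = enzyme with no compound and 100% = blank without enzyme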
thrombin 1536 = thrombin (human) inhibition | P00734 | alpha-thrombin, Boc-VPR-AMC fluorogenic substrate cleavage | inhibition, % at 5 µM | 0.26% of 220,000 active;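 active = inhibition at or above 40%; inactive = inhibition below 40%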;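 note: 0% = enzyme with no compound and 100% = wells without enzyme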
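Test system: human alpha-thrombin protein / Dosing: one concentration per compound, 5 µM, with 0.2% DMSO / Medium: pH 7.5 Tris-saline with Tween 20 / Benchmarks: no-compound enzyme wells and no-enzyme blanks / Read-out basis: percent inhibition of thrombin substrate cleavage / Timing: reaction at room temperature / Measured by: fluorescence, ex 355 nm, em 460 nm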
hK5 inh = kallikrein 5 (human) inhibition | Q9Y337 | recombinant hK5, fluorogenic AMC substrate cleavage | inhibition, % at 5 µM | 0.59% of 210,000 active | AID 873;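 active = inhibition of 40% or more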;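 note: 0% = enzyme controls without compound and 100% = no-enzyme blanks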
FXIa inh 1536 = inhibitors of human coagulation factor XIa | 0.14% of 220,000 active | inhibition, % at 5 µM | AID 798 | purified FXIa, Boc-Glu-Ala-Arg-AMC fluorogenic substrate;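 active = inhibition of at least 40%; inactive = inhibition below 40%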;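 note: fluorescence of freed AMC excited at 355 nm; 0% = enzyme without compound and 100% = no enzyme blank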
EP2 cAMP induct = EP2 receptor cAMP induction, counter-screens negative. shares compounds with EP2 modulator. C6 glioma EP2 cells, cAMP HTRF induction; plus low (about EC15) PGE2 agonist. calls only at 20 µM (by protocol). 47% of 1,300 active. AID 1080;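 active = cAMP induction above 50% in the main assay while under 30% in all four parallel counter assays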;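 note: rat C6 glioma cells stably expressing human EP2 receptor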
* marks the source's active call; other numbers are inactive results; i = inactive; nt = no result given; + = active, no number. Hits are enriched below; roughly 2.1% of the tested compounds scored in any of these assays.

SMILES	EP2 modulator	EP2 antag	FXIIa inh 1536	thrombin 1536	hK5 inh	FXIa inh 1536	EP2 cAMP induct
CCCCCCOC(=O)c1ccccc1N	64*	8	8	0	3	-2	nt
COc1ccc(CC2c3cc(OC)c(OC)cc3CCN2C)cc1O (stereo unspecified)	24	16	14	0	5	8	nt
Cc1ccc(NP(=O)(Oc2ccccc2F)Oc2ccccc2F)cc1C	71*	4	1	-6	-6	-3	i
CC(C)C1(C)N=C(c2ncccc2C(=O)O)NC1=O (stereo unspecified)	72*	8	3	2	-29	1	i
CN(N=O)c1ccc(O)c(O)c1	83*	10	nt	nt	nt	nt	i
Cc1ccc(OP(N)(=O)Oc2ccc(C)cc2)cc1	-38	4	4	-5	-4	-3	nt
CN(CC(=O)Nc1ccccc1-c1ccccc1)C1CCCCC1	74*	8	6	-2	-4	0	i
COc1ccc2c(c1)C(=O)CC1(CCNCC1)O2	-49	5	nt	nt	nt	nt	nt
CC(=O)N1CN2CN(C(C)=O)CC(C(=O)c3ccc([N+](=O)[O-])cc3)(C2)C1	26	12	8	-4	1	-3	nt
CC1CC(C)CN(C(=O)CN2C3CCC2CC(O)(c2ccco2)C3)C1 (stereo unspecified)	8	nt	nt	nt	nt	nt	nt
COc1ccc(CN2CCN(C(=O)COc3ccc(OC)cc3)CC2)cc1	-34	5	nt	nt	nt	nt	nt
Cc1nc(-c2ccccc2)c(CC(=O)N(CCN(C)C)C2CCN(C)CC2)s1	-43	5	nt	nt	nt	nt	nt
C[C@]12CCC3C(CC[C@H]4C[C@@H](Cl)CC[C@]34C)C1CCC2=O (stereo partly specified)	64*	12	nt	nt	nt	nt	+
CCC(=O)O[C@H]1CCC2C3CCC4=CC(=O)CC[C@]4(C)C3CC[C@@]21C (stereo partly specified)	77*	10	nt	nt	nt	nt	+
O=c1c2ccccc2nc(N2CCCC2)n1-c1ccc(Cl)cc1	68*	9	17	4	-19	1	+
Clc1cc(I)cc(Cl)c1NC1=NCCN1	7	17	nt	nt	nt	nt	nt
O=[As](O)(O)c1ccc(N=Nc2ccc([As](=O)(O)O)cc2)cc1	-4	50*	nt	nt	nt	nt	nt
Cc1cc(OCC(=O)OC(C)C)c2c3c(c(=O)oc2c1)CCCC3	66*	2	12	4	8	3	+
CCc1ccc(CN2CCNCC2)cc1	10	8	nt	nt	nt	nt	nt
C=CCOc1c(CN2C3CCC2CC(O)(c2nccn2C)C3)cccc1OC (stereo unspecified)	-19	7	nt	nt	nt	nt	nt

Source: PubChem BioAssay
